Active and inactive are the calls of the source. The rule behind the calls is not given here.
What was measured:
PC-3 = assay: Cytotoxicity against human PC3 cells after 72 hrs by XTT colorimetric assay; format: functional, cell-based; details: PC-3, 72 h
Method in brief: (§1)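 Seven-line tumour panel run with an XTT colorimetric cytotoxicity read-out; IC50 values estimated from the XTT data. Tissue origins: A549 lung carcinoma, MCF-7 breast cancer, OVCAR-3 ovarian cancer, PC-3 prostate cancer, WiDr colorectal cancer.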

A549 [1] = assay: Cytotoxicity against human A549 cells after 72 hrs by XTT colorimetric assay; format: functional, cell-based; details: A549, 72 h; method in brief: as §1
OVCAR-3 = assay: Cytotoxicity against human OVCAR-3 cells after 72 hrs by XTT colorimetric assay; format: functional, cell-based; details: OVCAR-3, 72 h; method in brief: as §1
WiDr [2] = assay: Cytotoxicity against human WiDr cells after 72 hrs by XTT colorimetric assay
MCF7 [3] = assay: Cytotoxicity against human MCF7 cells after 72 hrs by XTT colorimetric assay; format: functional, cell-based; details: MCF7, 72 h; method in brief: as §1
[4] = Cytotoxicity against human JeKo1 cells after 72 hrs by XTT colorimetric assay; format: functional, cell-based; details: JeKo-1, 72 h
Method in brief: (§2)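 Mantle cell lymphoma lines (JeKo-1, JVM-2), screened within a seven-line human tumour panel. Viability read out by XTT colorimetric cytotoxicity assay, with IC50 estimated from the resulting growth inhibition data.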

JVM-2 = assay: Cytotoxicity against human JVM2 cells after 72 hrs by XTT colorimetric assay; format: functional, cell-based; details: JVM-2, 72 h; method in brief: as §2
WiDr [5] = assay: Cytotoxicity against human WiDr cells upto 5 uM after 72 hrs by XTT colorimetric assay; format: functional, cell-based
Method in brief: (§3)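 Initial screen on a five-line panel (A549, COS-7, MCF-7, WiDr, NIH3T3). Compounds were tested at concentrations up to 5 µM. Read-out was percent inhibition of cell growth at the highest concentration, 5 µM.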

A549 [6] = assay: Cytotoxicity against human A549 cells upto 5 uM after 72 hrs by XTT colorimetric assay; format: functional, cell-based; method in brief: as §3
NIH3T3 = assay: Cytotoxicity against mouse NIH3T3 cells upto 5 uM after 72 hrs by XTT colorimetric assay; format: cell-based; details: nih3t3, 72 h; method in brief: as §3
[7] = Cytotoxicity against african green monkey COS7 cells upto 5 uM after 72 hrs by XTT colorimetric assay; format: cell-based; details: chlorocebus aethiops, cos-7, 72 h; method in brief: as §3
MCF7 [8] = assay: Cytotoxicity against human MCF7 cells upto 5 uM after 72 hrs by XTT colorimetric assay; format: functional, cell-based; method in brief: as §3
MCF7 [9] = assay: Cytotoxicity against human MCF7 cells at 5 uM after 72 hrs by XTT colorimetric assay; format: functional; method in brief: as §3
A549 [10] = assay: Cytotoxicity against human A549 cells at 5 uM after 72 hrs by XTT colorimetric assay; format: functional; method in brief: as §3

Compound	IC50 (PC-3)	IC50 (A549 [1])	IC50 (OVCAR-3)	IC50 (WiDr [2])	IC50 (MCF7 [3])	further results
CC[C@H](O)[C@@H](C)[C@H]1O[C@@H]1C[C@H](C)/C=C/C=C(\C)[C@H]1OC(=O)C[C@H](O)CC[C@@](C)(O)[C@@H](OC(C)=O)CC[C@@H]1C [PLADIENOLIDE B]	0.0023 µM	0.0014 µM	0.0004 µM	0.00086 µM	0.0004 µM	
CC(=O)O[C@@H](C)/C=C\C(=O)N[C@H]1CC[C@@H](C/C=C(C)/C=C/[C@@H]2C[C@]3(CO3)CC(C)(C)O2)CC1	2.12 µM	4.65 µM	1.98 µM	2.03 µM	2.29 µM	IC50 [4]: 0.1 µM; IC50 (JVM-2): 0.13 µM
CC(=O)O[C@@H](C)/C=C\C(=O)N[C@H]1CC[C@@H](CNC(=O)OC[C@@H]2C[C@]3(CO3)CC(C)(C)O2)CC1						Activity (WiDr [5]): inactive; Activity (A549 [6]): inactive; Activity (NIH3T3): Not Active; Activity [7]: Not Active; Activity (MCF7 [8]): inactive
CC(=O)O[C@@H](C)/C=C\C(=O)N[C@H]1CC[C@@H](COC(=O)OC[C@@H]2C[C@]3(CO3)CC(C)(C)O2)CC1						Activity (MCF7 [9]): 10%; Activity (A549 [10]): 10%
CC(=O)O[C@@H](C)/C=C\C(=O)N[C@@H]1C[C@H](C)[C@H](C/C=C(C)/C=C/[C@H]2O[C@](C)(O)C[C@@]3(CO3)[C@@H]2O)O[C@@H]1C		0.0013 µM			0.0018 µM	
